# Results reported in ChEMBL document CHEMBL4689842, “EUbOPEN Chemogenomics Library wave 1” (2021).
# System: Fibroblast
# Assay: Multiplex assay against human fibroblast
# Format: toxicity, cell-based
# Method in brief: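 Phenotypes for tubulin, mitochondrial mass and membrane permeability are expressed as per cents of healthy-nucleus cells. Cells were stained live at seeding with Hoechst33342, BioTracker Green Microtubule Cytoskeleton Dye, MitoTracker Red and Annexin V Alexa Fluor 680, then imaged after compound addition on a CQ1 microscope at 37°C and 5% CO2. Machine-learning gating in CellPathfinder separated Hoechst high-intensity objects from normal cells, divided normal cells by nuclear state (healthy, pyknosed, fragmented) and divided pyknosed cells into mitotic or apoptotic.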
# [1] = 12 h, 1 µM, compound concentration 1 uM, replicate 1
# [2] = 12 h, 1 µM, compound concentration 1 uM, replicate 2
# [3] = 12 h, 10 µM, compound concentration 10 uM, replicate 1
# [4] = 12 h, 10 µM, compound concentration 10 uM, replicate 2
# [5] = 24 h, 1 µM, compound concentration 1 uM, replicate 1
# [6] = 24 h, 1 µM, compound concentration 1 uM, replicate 2
# [7] = 24 h, 10 µM, compound concentration 10 uM, replicate 1
# [8] = 24 h, 10 µM, compound concentration 10 uM, replicate 2
smiles,measurement,setting,value
COc1ccc(-c2ccc3c(N4CCOCC4)nc(N4C[C@@H](C)O[C@@H](C)C4)nc3n2)cc1CO [Ku-0063794],Population Apoptotic (%),[1],72%
same,Population Fragmented Nuclei (%),[1],30%
same,Population Healthy Nuclei (%),[1],52%
same,Population Hoechst High Intensity Objects (%),[1],16%
same,Population Membrane Permeable-Phenotype (%),[1],5%
same,Population Mitochondria Different-Phenotype (%),[1],1%
same,Population Mitotic Cells (%),[1],27%
same,Population Normal (%),[1],83%
same,Population Pyknosed Nuclei (%),[1],16%
same,Population Tubulin-Different-Phenotype (%),[1],3%
same,Total Cell Count,[1],281
same,Population Apoptotic (%),[2],33%
same,Population Fragmented Nuclei (%),[2],61%
same,Population Healthy Nuclei (%),[2],30%
same,Population Hoechst High Intensity Objects (%),[2],35%
same,Population Membrane Permeable-Phenotype (%),[2],17%
same,Population Mitochondria Different-Phenotype (%),[2],13%
same,Population Mitotic Cells (%),[2],66%
same,Population Normal (%),[2],64%
same,Population Pyknosed Nuclei (%),[2],8%
same,Population Tubulin-Different-Phenotype (%),[2],17%
same,Total Cell Count,[2],116
same,Population Apoptotic (%),[3],77%
same,Population Fragmented Nuclei (%),[3],72%
same,Population Healthy Nuclei (%),[3],20%
same,Population Hoechst High Intensity Objects (%),[3],63%
same,Population Membrane Permeable-Phenotype (%),[3],14%
same,Population Mitochondria Different-Phenotype (%),[3],3%
same,Population Mitotic Cells (%),[3],22%
same,Population Normal (%),[3],36%
same,Population Pyknosed Nuclei (%),[3],6%
same,Population Tubulin-Different-Phenotype (%),[3],7%
same,Total Cell Count,[3],736
same,Population Apoptotic (%),[4],0%
same,Population Fragmented Nuclei (%),[4],82%
same,Population Healthy Nuclei (%),[4],17%
same,Population Hoechst High Intensity Objects (%),[4],66%
same,Population Membrane Permeable-Phenotype (%),[4],42%
same,Population Mitochondria Different-Phenotype (%),[4],42%
same,Population Mitotic Cells (%),[4],0%
same,Population Normal (%),[4],33%
same,Population Pyknosed Nuclei (%),[4],0%
same,Population Tubulin-Different-Phenotype (%),[4],28%
same,Total Cell Count,[4],244
same,Population Apoptotic (%),[5],67%
same,Population Fragmented Nuclei (%),[5],33%
same,Population Healthy Nuclei (%),[5],54%
same,Population Hoechst High Intensity Objects (%),[5],18%
same,Population Membrane Permeable-Phenotype (%),[5],7%
same,Population Mitochondria Different-Phenotype (%),[5],2%
same,Population Mitotic Cells (%),[5],32%
same,Population Normal (%),[5],81%
same,Population Pyknosed Nuclei (%),[5],11%
same,Population Tubulin-Different-Phenotype (%),[5],3%
same,Total Cell Count,[5],290
same,Population Apoptotic (%),[6],80%
same,Population Fragmented Nuclei (%),[6],65%
same,Population Healthy Nuclei (%),[6],28%
same,Population Hoechst High Intensity Objects (%),[6],25%
same,Population Membrane Permeable-Phenotype (%),[6],9%
same,Population Mitochondria Different-Phenotype (%),[6],13%
same,Population Mitotic Cells (%),[6],20%
same,Population Normal (%),[6],74%
same,Population Pyknosed Nuclei (%),[6],6%
same,Population Tubulin-Different-Phenotype (%),[6],13%
same,Total Cell Count,[6],105
same,Population Apoptotic (%),[7],59%
same,Population Fragmented Nuclei (%),[7],72%
same,Population Healthy Nuclei (%),[7],21%
same,Population Hoechst High Intensity Objects (%),[7],58%
same,Population Membrane Permeable-Phenotype (%),[7],10%
same,Population Mitochondria Different-Phenotype (%),[7],0%
same,Population Mitotic Cells (%),[7],40%
same,Population Normal (%),[7],41%
same,Population Pyknosed Nuclei (%),[7],6%
same,Population Tubulin-Different-Phenotype (%),[7],7%
same,Total Cell Count,[7],790
same,Population Apoptotic (%),[8],100%
same,Population Fragmented Nuclei (%),[8],78%
same,Population Healthy Nuclei (%),[8],20%
same,Population Hoechst High Intensity Objects (%),[8],70%
same,Population Membrane Permeable-Phenotype (%),[8],28%
same,Population Mitochondria Different-Phenotype (%),[8],21%
same,Population Mitotic Cells (%),[8],0%
same,Population Normal (%),[8],29%
same,Population Pyknosed Nuclei (%),[8],1%
same,Population Tubulin-Different-Phenotype (%),[8],21%
same,Total Cell Count,[8],241
